Test results taken from ChEMBL document CHEMBL4414673, “The DESIGNER Approach Helps Decipher the Hypoglycemic Bioactive Principles of Artemisia dracunculus (Russian Tarragon)” (J Nat Prod, 2019).
The source made the active and inactive calls. The rule behind the calls is not given here.

What was measured:
C2C12 = experiment: Activation of insulin signalling in palmitate-induced insulin resistant mouse C2C12 cells assessed as increase in glycogen level at 10 ug/ml; type: functional, cell-based
How it was run: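 Palmitate-treated, insulin-resistant C2C12 myotubes (differentiated in 2% horse serum, low-glucose DMEM) were treated at 10 μg/mL and exposed to insulin for 10 min before harvest. Glycogen was measured with a kit assay and expressed as ng released glucose/μg protein.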

Mus musculus [1] = experiment: Hypoglycemic activity in high fat diet-induced obese C57BL/6J mouse assessed as increase in C-peptide level at 100 to 300 mg/kg […] and measured after 6 hrs post dose; type: functional, organism-based
How it was run: (§1)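 Diet-induced obese male C57BL/6J mice were given one gavage dose (100 or 300 mg/kg, Labrasol vehicle). Fasting plasma insulin and C-peptide (ng/mL) were measured by ELISA 6 h after dosing, as mean ± SD versus vehicle.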

Mus musculus [2] = experiment: Effect on total IRbeta expression in high fat diet-induced obese C57BL/6J mouse skeletal muscle at 100 to 300 mg/kg administered via gavage for 2 weeks and measured after 6 hrs post dose by Western blot analysis; type: organism-based; conditions: in vivo, po
How it was run: (§2)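 Male C57BL/6J mice, singly housed, were fed a 60% kcal fat diet from 4 weeks of age for 16 weeks and acclimated to gavage for 2 weeks. They got one gavage dose of 100 or 300 mg/kg in Labrasol vehicle and were euthanized at 6 h. Muscle, liver or gonadal fat was lysed in HEPES/Igepal buffer, and 50 μg protein was immunoblotted with chemiluminescent detection.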

Mus musculus [3] = experiment: Effect on insulin signalling in high fat diet-induced obese C57BL/6J mouse assessed as increase in AKT phosphorylation at serine […] residue in skeletal muscle at 100 to 300 mg/kg administered via gavage for 2 weeks and measured after 6 hrs post dose by Western blot analysis; type: functional, organism-based; how it was run: as §2
Mus musculus [4] = experiment: Effect on insulin signalling in high fat diet-induced obese C57BL/6J mouse assessed as increase in IR-beta phosphorylation at tyrosine 1150 residue at 100 to 300 mg/kg administered via gavage for 2 weeks and measured after 6 hrs post dose by Western blot analysis; type: functional, organism-based; how it was run: as §2
[5] = Toxicity in high fat diet-induced C57BL/6J mouse assessed as upregulation of total AKT expression in adipose tissue at 300 mg/kg administered via gavage for 2 weeks and measured after 6 hrs post dose by Western blot analysis; type: organism-based; conditions: in vivo, po; how it was run: as §2
Mus musculus [6] = experiment: Effect on insulin signalling in high fat diet-induced obese C57BL/6J mouse assessed as effect on AKT phosphorylation at threonine 308 residue expression in liver at 100 to 300 mg/kg administered via gavage for 2 weeks and measured after 6 hrs post dose by Western blot analysis; type: functional, organism-based; how it was run: as §2
[7] = target: Glycogen synthase kinase-3 alpha/beta (Mus musculus) (UniProt Q9WV60+Q2NL51); experiment: Activation of insulin signalling in palmitate-induced insulin resistant mouse C2C12 cells assessed as increase GSK-3 alpha/beta phosphorylation at 10 ug/ml by Western blot analysis; type: cell-based
Sequence of Glycogen synthase kinase-3 alpha/beta (Mus musculus) (Q2NL51 whole entry, looked up): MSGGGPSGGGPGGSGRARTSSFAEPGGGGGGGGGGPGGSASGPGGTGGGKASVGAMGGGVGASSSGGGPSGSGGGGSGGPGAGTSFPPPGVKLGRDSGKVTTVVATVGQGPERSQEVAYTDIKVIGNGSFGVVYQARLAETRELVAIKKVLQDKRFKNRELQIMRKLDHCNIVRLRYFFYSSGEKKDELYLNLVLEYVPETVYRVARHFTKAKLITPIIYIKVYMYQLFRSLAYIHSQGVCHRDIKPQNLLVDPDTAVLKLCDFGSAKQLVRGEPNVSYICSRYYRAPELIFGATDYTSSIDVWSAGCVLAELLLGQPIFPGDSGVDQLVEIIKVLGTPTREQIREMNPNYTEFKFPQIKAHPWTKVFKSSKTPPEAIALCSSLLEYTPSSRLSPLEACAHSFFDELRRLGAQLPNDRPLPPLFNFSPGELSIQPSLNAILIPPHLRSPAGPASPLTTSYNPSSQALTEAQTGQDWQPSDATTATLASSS
Sequence of Glycogen synthase kinase-3 alpha/beta (Mus musculus) (Q9WV60 whole entry, looked up): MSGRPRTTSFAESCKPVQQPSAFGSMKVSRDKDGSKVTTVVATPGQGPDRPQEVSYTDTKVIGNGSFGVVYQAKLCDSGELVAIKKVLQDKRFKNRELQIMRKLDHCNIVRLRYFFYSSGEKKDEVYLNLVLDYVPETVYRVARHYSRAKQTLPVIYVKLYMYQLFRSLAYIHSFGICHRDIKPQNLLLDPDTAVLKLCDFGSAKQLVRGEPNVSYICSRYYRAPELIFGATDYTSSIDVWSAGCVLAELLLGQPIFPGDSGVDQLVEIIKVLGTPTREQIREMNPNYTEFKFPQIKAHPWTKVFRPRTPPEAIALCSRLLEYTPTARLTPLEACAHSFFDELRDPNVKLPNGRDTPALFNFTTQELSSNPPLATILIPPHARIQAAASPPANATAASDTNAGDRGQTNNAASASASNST
How it was run: (§3)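 C2C12 myoblasts were grown in high-glucose (25 mM) DMEM with 10% FBS and differentiated with 2% horse serum, then switched to low-glucose (5 mM) medium. Insulin resistance was induced with palmitate. Myotubes were treated at 10 μg/mL, exposed to insulin for 10 min and harvested. Total and phosphorylated signaling proteins were analysed by Western blot.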

Mus musculus [8] = experiment: Effect on insulin signalling in high fat diet-induced obese C57BL/6J mouse assessed as increase in PI3K-P85 expression in skeletal muscle at 100 mg/kg administered via gavage for 2 weeks and measured after 6 hrs post dose by Western blot analysis; type: functional, organism-based; how it was run: as §2
[9] = target: RAC-alpha serine/threonine-protein kinase (Mus musculus) (UniProt P31750); experiment: Activation of insulin signalling in palmitate-induced insulin resistant mouse C2C12 cells assessed as upregulation of AKT phosphorylation at threonine 308 and Ser273 residue at 10 ug/ml by Western blot analysis; type: cell-based; how it was run: as §3
Sequence of RAC-alpha serine/threonine-protein kinase (Mus musculus) (P31750 whole entry): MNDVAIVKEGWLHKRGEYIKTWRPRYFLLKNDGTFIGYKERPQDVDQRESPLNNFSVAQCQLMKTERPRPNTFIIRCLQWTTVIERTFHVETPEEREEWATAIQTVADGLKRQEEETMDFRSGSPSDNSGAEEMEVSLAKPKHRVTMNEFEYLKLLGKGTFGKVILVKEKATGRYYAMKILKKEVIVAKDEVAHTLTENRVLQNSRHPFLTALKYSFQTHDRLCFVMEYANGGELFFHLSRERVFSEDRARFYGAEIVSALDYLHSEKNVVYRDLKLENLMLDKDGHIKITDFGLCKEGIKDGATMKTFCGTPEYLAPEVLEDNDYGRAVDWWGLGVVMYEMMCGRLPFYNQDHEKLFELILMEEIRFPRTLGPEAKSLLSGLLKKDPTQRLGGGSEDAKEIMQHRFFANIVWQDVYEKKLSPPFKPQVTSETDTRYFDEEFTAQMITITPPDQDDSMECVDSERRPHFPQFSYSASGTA

[10] = Toxicity in high fat diet-induced obese C57BL/6J mouse assessed as effect on body weight at 100 to 300 mg/kg administered via gavage for 2 weeks and measured after 6 hrs post dose; type: organism-based; conditions: in vivo, po
How it was run: (§4)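 Male C57BL/6J mice on a 60% kcal fat diet from 4 weeks of age were weighed weekly. Body weights at 20 weeks of age are reported for mice randomized to the gavage treatment groups, as mean ± SD versus vehicle.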

Mus musculus [11] = experiment: Hypoglycemic activity in high fat diet-induced obese C57BL/6J mouse assessed as reduction in blood glucose level at 100 to 300 mg/kg […] and measured after 6 hrs post dose; type: functional, organism-based
How it was run: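 Obese male C57BL/6J mice (60% kcal fat diet for 16 weeks, gavage-acclimated for 2 weeks) received one oral gavage dose of 100 or 300 mg/kg in Labrasol. Fasting whole-blood glucose was read by glucometer at baseline and hourly. Results are given as mg/dL and % change from baseline at 6 h, mean ± SD versus vehicle.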

Mus musculus [12] = experiment: Effect on insulin signalling in high fat diet-induced obese C57BL/6J mouse assessed as effect on AKT phosphorylation at threonine 308 residue expression in adipose tissue at 100 to 300 mg/kg administered via gavage for 2 weeks and measured after 6 hrs post dose by Western blot analysis; type: functional, organism-based; how it was run: as §2
Mus musculus [13] = experiment: Hypoglycemic activity in high fat diet-induced obese C57BL/6J mouse assessed as increase in insulin level at 300 mg/kg administered via gavage […] and measured after 6 hrs post dose; type: functional, organism-based; how it was run: as §1
Mus musculus [14] = experiment: Effect on insulin signalling in high fat diet-induced C57BL/6J mouse assessed as AKT phosphorylation at Ser […] residue in adipose tissue at 100 to 300 mg/kg administered via gavage for 2 weeks and measured after 6 hrs post dose by Western blot analysis; type: functional, organism-based; how it was run: as §2
Mus musculus [15] = experiment: Effect on insulin signalling in high fat diet-induced C57BL/6J mouse assessed as AKT phosphorylation at Ser […] residue in liver at 100 to 300 mg/kg administered via gavage for 2 weeks and measured after 6 hrs post dose by Western blot analysis; type: functional, organism-based; how it was run: as §2
[16] = Toxicity in high fat diet-induced obese C57BL/6J mouse assessed as effect on body weight at 300 mg/kg administered via gavage for 2 weeks and measured after 6 hrs post does; type: organism-based; conditions: in vivo, po; how it was run: as §4

| Compound | Activity (C2C12) | Activity (Mus musculus [1]) | Activity (Mus musculus [2]) | Activity (Mus musculus [3]) | Activity (Mus musculus [4]) | Activity [5] | Activity (Mus musculus [6]) | Activity [7] | Activity (Mus musculus [8]) | Activity [9] | Activity [10] | Activity (Mus musculus [11]) | Activity (Mus musculus [12]) | Activity (Mus musculus [13]) | Activity (Mus musculus [14]) | Activity (Mus musculus [15]) | Activity [16] |
| --- | --- | --- | --- | --- | --- | --- | --- | --- | --- | --- | --- | --- | --- | --- | --- | --- | --- |
| COc1ccc(CCC(=O)c2ccc(O)cc2O)cc1 | Active | Active | Non-Toxic | Active | inactive | Toxic | inactive | Active | Active | Active | Non-Toxic | Active | inactive | Active | inactive | Active |  |
| CN(C)C(=N)N=C(N)N [METFORMIN] |  |  |  |  |  |  |  |  |  |  |  |  |  |  |  |  | Non-Toxic |
